We go through three compounds from paper PMC4565189 (Biochemistry, 2013).

No end group written: not given here.

Data set [1] relates to α-synuclein self-association in SK-N-SH cells. Format: cell-based, human.
The subject of data set [2] is PLCβ1. The data set can be described thus: Western blot of PLCβ1 level in SK-N-SH cells under oxidative stress. Format: cell-based, human. (In general: Immunoblotting shows a protein as a band on a membrane.)
Data set [3] relates to PLCβ1. Format: biochemical.
In a further data set the test system is α-synuclein. Format: cell-based, human.
In a further data set the test system is purified α-synuclein. Nature of the data set: CoCl2-induced aggregation of purified α-synuclein, SDS gel. Format: biochemical.
In data set [4] the test system is PLCβ1-α-synuclein association. Nature of the data set: In vitro FRET: CPM-PLCβ1 / Dabcyl-α-synuclein association. Format: binding. Particulars: 200 µM and 500 µM peptide.
Data set [5] relates to α-synuclein self-association in PC12 cells. Nature of the data set: GFP-α-synuclein/mCherry-α-synuclein FRET in PC12 cells. Format: cell-based, human. Particulars: 50 µM peptide microinjected, viewed within 2 h. The procedure, abridged: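 PC12 cells (DMEM, 10% horse serum, 5% FBS, 37 °C, 5% CO₂) are electroporated with eGFP- and mCherry-α-synuclein and plated on glass-bottom dishes 24 h later. Medium is switched to phenol-free L-15. Peptide (50 µM in pipette; 100 mM KCl, 5 mM K₂HPO₄, pH 7.4, 5 µM DAPI marker) is injected into cytoplasm for 0.4 s (30/15 hPa). Viable cells are selected, then confocal FRET is imaged within 2 h.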

The test system of the next data set is PLCβ1-C3PO interaction. The note with it: in vitro FRET; ref Sahu, Guo, and Scarlata, unpublished results; cited from earlier work.
Data set [6] concerns PLCβ. Particulars: among α-synuclein binding partners; ref [15]; cited from earlier work.
Data set [7] concerns PLCβ1. The note with it: in cells; ref [16]; cited from earlier work.
For data set [8], the system named is PLCβ. Particulars: inhibition can be overcome by G proteins; ref [15]; cited from earlier work.
For the next data set, the system named is neuronal cells. The note with it: overexpression of α-synuclein; ref [34]; cited from earlier work.

On to `[Cl-].[Cl-].[Co+2]` [CoCl2], for which the “GFP-α-synuclein/mCherry-α-synuclein FRET, oxidative stress” value in data set [1] is listed as “significant increase in FRET”. The “Cellular level of PLCβ1” value in the data set on PLCβ1 [2] is listed as “significantly reduces the cellular level of PLCβ1”. Moreover, the “Amount of native PLCβ1” value with PLCβ1 [3] was “reduces the amount of native PLCβ1”. Further, in the data set on α-synuclein, the “Amount of α-synuclein” value is “little effect on the amount of α-synuclein” and the “α-Synuclein tetramers vs monomers” value is “increase in α-synuclein tetramers at the expense of monomers”. Further, the “α-Synuclein aggregation induced by CoCl2” value in the data set with purified α-synuclein is “produces visible α-synuclein aggregation”.

Regarding CKKVVLPTLASLR [peptide], the PLCβ1-α-synuclein association result in data set [4] is “inhibits PLCβ1-α-synuclein association”. For the same compound, the “GFP-α-synuclein/mCherry-α-synuclein FRET, peptide” value in [5] is on record as “the same within error”.

Consider α-synuclein, for which, in the data set on PLCβ1-C3PO interaction, the “Interaction of Alexa488-PLCβ1 with Alexa546-C3PO” value is on record as “prevents Alexa488-PLCβ1 from interacting with Alexa546-C3PO”. For the same compound, in the data set with PLCβ1 [2] (oxidative stress, α-synuclein present), the “Decrease of PLCβ1 level due to oxidation, effect of α-synuclein” value was “more pronounced in the presence of α-synuclein”. In addition, the “Affinity of PLCβ for α-synuclein” value with PLCβ [6] is “one of the strongest affinities”. Besides, in the data set with PLCβ1 [7], the “Intracellular level of PLCβ1” value is “raises the intracellular level of the enzyme” and the “PLCβ1 degradation by calpain” value is recorded as “prevents PLCβ1 degradation by calpain”. Also, the PLCβ activity result in the data set on PLCβ [8] is on record as “inhibits PLCβ activity”. The “Inclusions and neuronal death on overexpression” value in the data set on neuronal cells was “cause inclusions and neuronal death”.
